In paper PMC4100979 (Chembiochem : a European journal of chemical biology, 2013):
Entries after “also recorded” stand apart in the source; their conditions may differ.

Columns and labels:
[1] = tested on: GLP-1R and SUR1 on βTC3 cells; assay: Competition of 15 nM Eu-GLP-1/Glb 10 by unlabelled monomers in live βTC3 cells; assay type: binding; details: 1.6 nM monomer vs 15 nM Eu-GLP-1/Glb 10, 1 hr, Figure 3
In short: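 βTC3 cells, ~70,000/well, grown 3 days. They were exposed for 1 h to 15 nM Eu-labelled bivalent ligand with 4.1 fM or 1.6 nM unlabelled GLP-1 or Glb, in RPMI binding medium (1 mM 1,10-phenanthroline, 200 mg/L bacitracin, 0.5 mg/L leupeptin, 0.2% BSA). Non-specific binding was not measured. Cells were washed three times, then given enhancement solution for ≥30 min at 37°C. Eu time-resolved fluorescence was read at 340/615 nm. Quadruplicates unless noted.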

GLP-1R on βTC3 cells = target: T1, GLP-1R on βTC3 cells (Mus musculus, UniProt O35659); assay: Saturation binding of bivalent Eu-labelled ligand in presence of unlabelled Glb; details: 300 nM Glb, below 35 nM Eu-ligand
T1 sequence (O35659 22-463): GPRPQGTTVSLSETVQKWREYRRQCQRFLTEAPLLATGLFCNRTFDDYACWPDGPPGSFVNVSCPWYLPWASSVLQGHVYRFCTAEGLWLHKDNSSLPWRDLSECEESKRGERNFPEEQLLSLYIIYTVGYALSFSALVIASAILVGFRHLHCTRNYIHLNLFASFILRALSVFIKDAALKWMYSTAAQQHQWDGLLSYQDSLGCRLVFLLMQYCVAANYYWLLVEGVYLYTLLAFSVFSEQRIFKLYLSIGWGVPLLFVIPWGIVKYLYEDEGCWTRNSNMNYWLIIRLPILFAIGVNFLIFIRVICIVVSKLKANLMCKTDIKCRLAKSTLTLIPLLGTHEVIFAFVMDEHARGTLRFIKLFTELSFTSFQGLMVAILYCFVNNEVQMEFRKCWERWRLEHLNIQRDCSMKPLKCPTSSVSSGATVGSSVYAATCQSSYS

INS 832/3 cells = assay: Insulin secretion; assay type: cell-based, rat; details: 20 mM glucose vs 1 mM glucose, 2 hour incubation; p<0.05
In short: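 INS 832/3 cells were seeded at 500,000/well and grown 72 h. They were rinsed in HBSS with 1 mM glucose, then held 2 h in the same. Medium was replaced with the test glucose level (1 or 20 mM) ± secretagogues for 2 h. Secreted insulin was measured by rat insulin ELISA (ng/ml) and expressed as % of the mean 1 mM glucose secretion within each experiment.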

Molecule | effect of unlabelled monomer on bivalent binding [1] | effect of unlabelled Glb on high affinity binding of Eu-GLP-1/Glb 10 (GLP-1R on βTC3 cells) | induction of insulin secretion by glucose (INS 832/3 cells)
COc1ccc(Cl)cc1C(=O)NCCc1ccc(S(=O)(=O)NC(=O)NC2CCCCC2)cc1 [Glb, glibenclamide] | bivalent binding is lost | blocks high affinity binding; also recorded: blocked the high affinity binding | –
GLP-1: unlabelled GLP-1 monomer used as competitor | bivalent binding is lost | – | –
OC[C@H]1OC(O)[C@H](O)[C@@H](O)[C@@H]1O (stereo partly shown) [glucose] | – | – | ~ 4 fold
